Legend:
Rattus norvegicus [1] = assay: Reduction of food intake in Sprague-Dawley rat at 50 umol/kg, po after 2 hrs relative to control; type: functional
Summary of the method: (§1)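 Male Sprague-Dawley rats, caged singly, kept 2 weeks on a reverse light cycle, freely fed, eight per group. Oral gavage of vehicle or compound 1 h before the dark cycle. Food intake measured 2 h postdose and compared with vehicle control.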

[2] = target: Serotonin 2 receptors; 5-HT2a & 5-HT2c (Homo sapiens) (UniProt P28223+P28335); assay: Selectivity ratio of pEC50 for human 5HT2A to pEC50 for human 5HT2C
Chain of Serotonin 2 receptors; 5-HT2a & 5-HT2c (Homo sapiens) (P28223 whole entry, looked up, one chain of several): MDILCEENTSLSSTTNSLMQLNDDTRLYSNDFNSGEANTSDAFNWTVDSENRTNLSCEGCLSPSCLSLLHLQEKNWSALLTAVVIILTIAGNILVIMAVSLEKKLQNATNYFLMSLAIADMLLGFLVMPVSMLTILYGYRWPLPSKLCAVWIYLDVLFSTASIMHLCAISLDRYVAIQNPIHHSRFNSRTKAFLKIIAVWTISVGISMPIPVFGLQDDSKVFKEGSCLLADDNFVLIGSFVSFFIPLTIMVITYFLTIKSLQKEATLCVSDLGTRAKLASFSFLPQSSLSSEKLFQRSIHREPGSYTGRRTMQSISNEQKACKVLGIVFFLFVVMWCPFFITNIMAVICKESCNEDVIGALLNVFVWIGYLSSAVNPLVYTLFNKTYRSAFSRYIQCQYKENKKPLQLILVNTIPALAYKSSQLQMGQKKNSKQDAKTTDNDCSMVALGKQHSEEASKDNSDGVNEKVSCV

Rattus norvegicus [3] = assay: Reduction of food intake in Sprague-Dawley rat at 25 umol/kg, po after 2 hrs relative to control; type: functional; summary of the method: as §1
Rattus norvegicus [4] = assay: Reduction of food intake in Sprague-Dawley rat at 100 umol/kg, po after 2 hrs relative to control; type: functional; summary of the method: as §1
Homo sapiens = species on record: Homo sapiens; assay: Selectivity ratio of pEC50 for human 5HT2B to pEC50 for human 5HT2C
[5] = target: T1, 5-hydroxytryptamine receptor 2C (Homo sapiens, UniProt P28335); assay: Agonist activity at human 5HT2C receptor expressed in HEK293 cells assessed as intracellular IP3 accumulation; type: functional, cell-based
T1 sequence (P28335 whole entry): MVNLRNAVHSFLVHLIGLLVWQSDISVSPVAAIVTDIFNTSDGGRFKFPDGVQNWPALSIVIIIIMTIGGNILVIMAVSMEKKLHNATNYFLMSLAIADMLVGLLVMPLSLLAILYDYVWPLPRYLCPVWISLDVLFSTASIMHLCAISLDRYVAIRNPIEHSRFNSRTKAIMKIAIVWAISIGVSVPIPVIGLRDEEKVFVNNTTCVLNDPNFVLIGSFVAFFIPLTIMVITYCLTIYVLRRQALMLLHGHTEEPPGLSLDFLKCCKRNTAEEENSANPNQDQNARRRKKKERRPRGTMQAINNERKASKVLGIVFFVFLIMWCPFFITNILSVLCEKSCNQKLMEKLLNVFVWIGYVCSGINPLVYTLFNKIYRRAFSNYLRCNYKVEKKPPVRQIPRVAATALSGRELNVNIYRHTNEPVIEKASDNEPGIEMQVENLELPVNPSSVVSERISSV
Summary of the method: (§2)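 Functional agonist assay read out as [3H]phosphoinositol turnover; potency expressed as pEC50.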

[6] = target: 5-hydroxytryptamine receptor 2A (Homo sapiens, UniProt P28223); assay: Agonist activity at human 5HT2A receptor expressed in HEK293 cells assessed as intracellular IP3 accumulation; type: functional, cell-based; summary of the method: as §2
Chain of 5-hydroxytryptamine receptor 2A (P28223 whole entry): as the sequence (P28223 whole entry, looked up, one chain of several) above

[7] = target: 5-hydroxytryptamine receptor 2B (Homo sapiens, UniProt P41595); assay: Agonist activity at human 5HT2B receptor expressed in HEK293 cells assessed as intracellular IP3 accumulation; type: functional, cell-based; summary of the method: as §2
Chain of 5-hydroxytryptamine receptor 2B (P41595 whole entry): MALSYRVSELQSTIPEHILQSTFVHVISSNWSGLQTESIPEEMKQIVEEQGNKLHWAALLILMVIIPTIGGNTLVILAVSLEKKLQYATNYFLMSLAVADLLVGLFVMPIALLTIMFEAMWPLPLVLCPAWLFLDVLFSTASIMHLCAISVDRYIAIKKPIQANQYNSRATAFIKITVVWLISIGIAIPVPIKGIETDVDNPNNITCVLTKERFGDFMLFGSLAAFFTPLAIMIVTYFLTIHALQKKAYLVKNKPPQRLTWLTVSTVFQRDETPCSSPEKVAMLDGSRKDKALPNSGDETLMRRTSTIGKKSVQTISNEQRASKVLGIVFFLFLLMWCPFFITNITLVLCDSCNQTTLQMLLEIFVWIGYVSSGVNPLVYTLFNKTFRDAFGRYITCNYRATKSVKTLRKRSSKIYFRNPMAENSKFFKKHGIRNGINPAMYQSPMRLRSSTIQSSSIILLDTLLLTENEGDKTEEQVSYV

Rattus norvegicus [8] = assay: Reduction of food intake in Sprague-Dawley rat at 12.5 umol/kg, po after 2 hrs relative to control; type: functional; summary of the method: as §1
[9] = Tmax in Sprague-Dawley rat at 10 mg/kg, po; type: ADME, organism-based; design: dose 10 mg/kg, route oral; details: in vivo
[10] = Half life in Sprague-Dawley rat at 10 mg/kg, po; type: ADME, organism-based; design: dose 10 mg/kg, route oral; details: in vivo
[11] = Cmax in Sprague-Dawley rat at 10 mg/kg, po; type: ADME, organism-based; design: dose 10 mg/kg, route oral; details: in vivo
Rattus norvegicus [12] = assay: Reduction of body weight in Sprague-Dawley rat at 18 mg/kg, po, qd after 28 days relative to control; type: functional; design: scale not given: the % may be the effect or the level left
Summary of the method: (§3)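 Adult male Sprague-Dawley rats (250–400 g), caged separately with free access to food and water. Oral gavage of vehicle or drug for 28 days, with arms of 9, 18 and 36 mg/kg twice daily and 18 mg/kg once daily. Daily food intake and body weight recorded and compared with vehicle control.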

[13] = Oral bioavailability in Sprague-Dawley rat at 10 mg/kg; type: ADME, organism-based; details: in vivo
[14] = Volume of distribution at steady state in Sprague-Dawley rat at 5 mg/kg, iv; type: ADME, organism-based; design: dose 5 mg/kg, route intravenous; details: in vivo, read-out: Vdss
Rattus norvegicus [15] = species on record: Rattus norvegicus; assay: Reduction of food intake in Sprague-Dawley rat after 6 hrs relative to control; type: functional
Summary of the method: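 Male Sprague-Dawley rats, individually caged after 2 weeks on a reverse light cycle, freely fed, eight per group. Dosed by oral gavage 1 h before the dark cycle. Food intake measured 6 h postdose versus vehicle-treated rats.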

Rattus norvegicus [16] = assay: Reduction of body weight in Sprague-Dawley rat at 9 mg/kg, po, bid after 28 days relative to control; type: functional; design: scale not given: the % may be the effect or the level left; summary of the method: as §3
[17] = Half life in Sprague-Dawley rat at 5 mg/kg, iv; type: ADME, organism-based; design: dose 5 mg/kg, route intravenous; details: in vivo
[18] = Clearance in Sprague-Dawley rat at 5 mg/kg, iv; type: ADME, organism-based; design: dose 5 mg/kg, route intravenous; details: in vivo
Rattus norvegicus [19] = assay: Reduction of body weight in Sprague-Dawley rat at 36 mg/kg, po, bid after 28 days relative to control; type: functional; design: scale not given: the % may be the effect or the level left; summary of the method: as §3
Rattus norvegicus [20] = assay: Reduction of body weight in Sprague-Dawley rat at 18 mg/kg, po, bid after 28 days relative to control; type: functional; design: scale not given: the % may be the effect or the level left; summary of the method: as §3
[21] = AUC (0-infinity) in Sprague-Dawley rat at 5 mg/kg, iv; type: ADME, organism-based; design: time infinity, dose 5 mg/kg, route intravenous; details: plasma
[22] = AUC (0-infinity) in Sprague-Dawley rat at 10 mg/kg, po; type: ADME, organism-based; design: time infinity, dose 10 mg/kg, route oral; details: plasma

Row | Structure (SMILES) | inhibition in vivo at 50 µmol/kg (Rattus norvegicus [1]) [%] | Selectivity ratio [2] | inhibition in vivo at 25 µmol/kg (Rattus norvegicus [3]) [%] | inhibition in vivo at 100 µmol/kg (Rattus norvegicus [4]) [%] | Selectivity ratio (Homo sapiens) | EC50 [5] [nM] | EC50 [6] [nM] | EC50 [7] [nM] | also measured
1 | Clc1ccc2c(c1)CCNCC2 | 68 | 0.9 | 63 | 85 | 1.9 | 12.6 | 100 |  | 
2 | C[C@H](N)Cn1ccc2cc(F)c(Cl)cc21 |  | 1.1 |  |  | -0.4 | 3.98 | 50.1 | 1.58 | 
3 | CC1CNCCc2ccc(Cl)cc21 (racemic) | 62 |  | 52 | 81 |  |  |  |  | 
4 | COc1cc2c(cc1Cl)C(C)CNCC2 (single isomer, unassigned; form 1) [listing 1 of 2 here] | 36 |  | 32 | 43 |  | 7.94 | 200 | 398 | 
5 | COc1cc2c(cc1Cl)CCNCC2C (racemic) |  | 0.3 |  |  | 0.6 | 50.1 | 100 | 200 | 
6 | COc1cc2c(cc1Cl)C(C)CNCC2 (single isomer, unassigned; form 2) [listing 1 of 2 here] | 66 |  | 60 | 77 |  | 6.31 | 31.6 | 39.8 | 
7 | C[C@@H]1CNCCc2cc(Cl)c(Cl)cc21 | 58 | 1.1 | 54 | 74 | 1.5 | 7.94 | 100 | 251 | 
8 | CC1CNCCc2ccc(Cl)c(Cl)c21 (racemic) |  | 1.4 |  |  | 2.3 | 7.94 | 200 | 1580 | 
9 | CC1CNCCc2cccc(Cl)c21 (racemic) |  |  |  |  |  | 794 | > 10000 | > 10000 | 
10 | C[C@H](N)Cc1cccc(C(F)(F)F)c1 [NORDEXFENFLURAMINE] |  | 0.9 |  |  | -0.2 | 25.1 | 200 | 15.8 | 
11 | C[C@@H]1CNCCc2ccc(Cl)c(Cl)c21 | 41 | 1.6 | 19 | 69 | 2.6 | 3.16 | 126 | 1260 | 
12 | CC1CNCCc2c(Cl)cc(Cl)cc21 (centres undefined) |  | 0.8 |  |  | 1.6 |  | 126 | 794 | 
13 | C[C@H]1CNCCc2ccc(C(F)(F)F)cc21 | 41 | 1.2 | 22 |  | 1.8 | 7.94 | 126 | 501 | inhibition in vivo at 12.5 µmol/kg (Rattus norvegicus [8]): 14%
14 | COc1cc2c(cc1Cl)C(C)CNCC2 (single isomer, unassigned; form 1) [listing 2 of 2 here] |  | 1.4 |  |  | 1.7 |  |  |  | 
15 | COc1cc2c(cc1Cl)C(C)CNCC2 (racemic) [listing 1 of 2 here] | 52 |  | 38 | 71 |  | 7.94 | 63.1 | 63.1 | 
16 | COc1ccc2c(c1)C(C)CNCC2 (racemic) |  |  |  |  |  | 200 | 251 | 5010 | 
17 | CC1CNCCc2cc(Cl)ccc21 (racemic) |  | 0.8 |  |  | 1.3 | 25.1 | 158 | 501 | 
18 | C[C@H]1CNCCc2ccc(Cl)cc21 [LORCASERIN] | 77 |  | 58 | 82 |  |  |  |  | inhibition in vivo at 12.5 µmol/kg (Rattus norvegicus [8]): 34%; Tmax [9]: 0.5 h; half-life [10]: 3.7 h; Cmax [11]: 260 ng/mL; Activity (Rattus norvegicus [12]): 17.02%; bioavailability [13]: 86%; Vd [14]: 18 L/kg; ED50 (Rattus norvegicus [15]): 18 mg/kg; Activity (Rattus norvegicus [16]): 15.75%; half-life [17]: 3.1 h; clearance [18]: 102 mL/min/kg; Activity (Rattus norvegicus [19]): 8.5%; Activity (Rattus norvegicus [20]): 14.03%; AUC(0-inf) [21]: 800 ng·h/mL; AUC(0-inf) [22]: 1400 ng·h/mL
19 | CC[C@H]1CNCCc2ccc(Cl)cc21 |  | 0.8 |  |  | 0.8 | 39.8 | 251 | 251 | 

Row | Structure (SMILES) | inhibition in vivo at 50 µmol/kg (Rattus norvegicus [1]) [%] | Selectivity ratio [2] | inhibition in vivo at 25 µmol/kg (Rattus norvegicus [3]) [%] | inhibition in vivo at 100 µmol/kg (Rattus norvegicus [4]) [%] | Selectivity ratio (Homo sapiens) | EC50 [5] [nM] | EC50 [6] [nM] | EC50 [7] [nM] | also measured
20 | C[C@@H]1CNCCc2ccc(Cl)cc21 | 41 |  | 26 | 73 |  |  |  |  | inhibition in vivo at 12.5 µmol/kg (Rattus norvegicus [8]): 7%
21 | CC1CNCCc2ccccc21 (racemic) |  |  |  |  |  | 316 |  | 3980 | 
22 | C[C@H]1CNCCc2cc(Cl)c(Cl)cc21 | 40 | 0.4 | 16 | 66 | 1 | 3.98 | 10 | 39.8 | 
23 | CC1CNCCc2ccc(C(F)(F)F)cc21 (racemic) |  | 1.2 |  |  | 2.1 | 6.31 |  | 794 | 
24 | CC1CNCCc2ccc(Br)cc21 (racemic) |  | 1.7 |  |  | 2.3 | 10 | 501 | 2000 | 
25 | c1ccc2c(c1)CCNCC2 |  |  |  |  |  | 3160 | > 10000 | > 10000 | 
26 | COc1cc2c(cc1Cl)C(C)CNCC2 (racemic) [listing 2 of 2 here] |  | 0.9 |  |  | 0.9 |  |  |  | 
27 | CC[C@@H]1CNCCc2ccc(Cl)cc21 |  | 1.2 |  |  | 1.5 | 20 | 316 | 631 | 
28 | CC1(C)CNCCc2ccc(Cl)cc21 |  |  |  |  |  | 200 | 1580 | > 10000 | 
29 | C[C@@H]1CNCCc2ccc(Cl)c(F)c21 |  | 2.4 |  |  | > 3.4 | 3.98 | 1000 | > 10000 | 
30 | COc1ccc2c(c1)CCNCC2C (racemic) |  |  |  |  |  | 1260 | > 10000 | > 10000 | 
31 | C[C@H]1CNCCc2ccc(Cl)c(Cl)c21 |  |  |  |  |  | 316 | 2510 | > 10000 | 
32 | CC1CNCCc2cc(F)c(Cl)cc21 (racemic) | 41 | 1 | 30 | 58 | 1.7 | 6.31 | 63.1 | 316 | 
33 | CC1CNCCc2ccc(F)cc21 (racemic) |  |  |  |  |  | 398 |  | > 10000 | 
34 | C[C@@H]1CNCCc2ccc(C(F)(F)F)cc21 | 45 | 1 | 18 |  | 1.9 | 10 | 100 | 794 | inhibition in vivo at 12.5 µmol/kg (Rattus norvegicus [8]): 16%
35 | CC1CNCCc2cc(Cl)c(Cl)cc21 (racemic) | 44 | 0.7 | 33 | 60 | 1.1 |  | 20 | 50.1 | 
36 | COc1cc2c(cc1Cl)C(C)CNCC2 (single isomer, unassigned; form 2) [listing 2 of 2 here] |  | 0.7 |  |  | 0.8 |  |  |  | 
37 | CC1CNCCc2c(Cl)cccc21 (racemic) |  |  |  |  |  | 794 | > 10000 | > 10000 | 
38 | CC1CNCCc2ccc(Cl)c(F)c21 (racemic) |  | 1.6 |  |  | 2.1 | 20 | 794 | 2510 | 

— ChEMBL document CHEMBL1140712 (J Med Chem, 2008)
